Assay results as given in ChEMBL document CHEMBL5512642, “Novel triterpenoid pyrones, phthalimides and phthalates are selectively cytotoxic in CCRF-CEM cancer cells - Synthesis, potency, and mitochondrial mechanism of action” (Eur J Med Chem, 2024).
pIC50: −log10 of the molar value. Activity calls are given as the source filed them. No cut-off for these calls is given here.

Key:
[1] = Metabolic stability in human liver microsomes assessed as compound remaining at measured at 15 mins in presence of NADPH by RF-MS analysis; type: ADME, Microsome; conditions: read-out: Stability
Outline: (§1)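 Human liver microsomes with NADPH cofactor to assess phase I oxidation. Compound remaining sampled at 15, 30 and 60 min; intrinsic clearance derived and categorized. Run in triplicate.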

[2] = Cytotoxicity against human K562-Tax cells assessed as reduction in cell viability incubated for 72 hrs by MTS assay; type: functional, cell-based
[3] = Metabolic stability in human liver microsomes assessed as compound remaining at measured at 30 mins in presence of NADPH by RF-MS analysis; type: ADME, Microsome; conditions: read-out: Stability; outline: as §1
CCRF-CEM [4] = assay: Induction of apoptosis in human CCRF-CEM cells assessed as necrotic cells at 1 time IC50 incubated for 24 hrs by Annexin V and propidium iodide staining based flow cytometry analysis (reference value: 0.1%); type: functional
[5] = Efflux ratio of apparent permeability across basolateral to apical side over apical to basolateral side in human Caco-2 cells; type: ADME, cell-based
Outline: (§2)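 Caco-2 and MDCK-MDR1 monolayers; transport measured in both directions, apical→basolateral and basolateral→apical. Efflux ratio taken from the two directions; ER > 2 counted as active efflux. Compound recovery reported. Cell-based permeability runs done in duplicate.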

CCRF-CEM [6] = assay: Induction of apoptosis in human CCRF-CEM cells assessed as reduction in Bcl-XL expression at 5 time of IC50 incubated for 24 hrs by Western blot analysis; type: functional, cell-based
Outline: (§3)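 Lysate 20 µg protein per lane on SDS-PAGE, transferred to nitrocellulose, blocked in 5% BSA/TBS-Tween. Probed overnight at 4 °C with anti-caspase-3, Bcl-2, Bcl-XL, β-actin, then HRP secondary 1 h. ECL chemiluminescence detection.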

CCRF-CEM [7] = assay: Induction of apoptosis in human CCRF-CEM cells assessed as early apoptotic cells at 1 time IC50 incubated for 24 hrs by Annexin V and propidium iodide staining based flow cytometry analysis (reference value: 1.4%); type: functional
[8] = Stability in human plasma assessed as compound remaining measured 30 mins by RF-MS analysis; type: ADME, cell-free; conditions: read-out: Stability
Outline: (§4)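 Compounds incubated in human plasma in vitro for up to 2 h. Percent remaining sampled at 15, 30, 60 and 120 min. Run in triplicate.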

CCRF-CEM [9] = assay: Induction of apoptosis in human CCRF-CEM cells assessed as late apoptotic cells at 5 time IC50 incubated for 24 hrs by Annexin V and propidium iodide staining based flow cytometry analysis (reference value: 0.5%); type: functional
HCT 116 TP53(-/-) = assay: Cytotoxicity against human HCT116-p53-null cells assessed as reduction in cell viability incubated for 72 hrs by MTS assay; type: functional, cell-based
[10] = Metabolic stability in human liver microsomes assessed as compound remaining at measured at 60 mins in presence of NADPH by RF-MS analysis; type: ADME, Microsome; conditions: read-out: Stability; outline: as §1
CCRF-CEM [11] = assay: Induction of apoptosis in human CCRF-CEM cells assessed as viable cells at 1 time IC50 incubated for 24 hrs by Annexin V and propidium iodide staining based flow cytometry analysis (reference value: 98%); type: functional
CCRF-CEM [12] = assay: Cytotoxicity against human CCRF-CEM cells assessed as reduction in cell viability incubated for 72 hrs by MTS assay; type: functional, cell-based
[13] = Plasma protein binding in human assessed as fraction bound at 10 uM by rapid equilibrium dialysis based RF-MS analysis; type: ADME, cell-free; conditions: read-out: PPB (converted)
Outline: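 Human plasma protein binding measured by equilibrium dialysis and reported as percent fraction bound. Run in triplicate.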

K562 = assay: Cytotoxicity against human K562 cells assessed as reduction in cell viability incubated for 72 hrs by MTS assay; type: functional, cell-based; conditions: K562, 72 h
[14] = Stability in human plasma assessed as compound remaining measured 15 mins by RF-MS analysis; type: ADME, cell-free; conditions: read-out: Stability; outline: as §4
CCRF-CEM [15] = assay: Antiproliferative activity against human CCRF-CEM cells assessed as reduction cell population at 1 time of IC50 by BrdU incorporation assay; type: functional, cell-based
Outline: (§5)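 Mitotic fraction scored with the pH3 Ser10 marker and DNA synthesis with BrdU incorporation. For transcription, cells received a short BrU pulse after the 24 h pre-incubation. Read by flow cytometry against untreated cells.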

CCRF-CEM [16] = assay: Induction of apoptosis in human CCRF-CEM cells assessed as necrotic cells at 5 time IC50 incubated for 24 hrs by Annexin V and propidium iodide staining based flow cytometry analysis (reference value: 0.; type: functional
[17] = Apparent permeability of the compound across apical to basolateral side in human Caco-2 cells assessed as compound recovery; type: ADME, cell-based; conditions: read-out: Activity; outline: as §2
HCT-116 = assay: Cytotoxicity against human HCT-116 cells assessed as reduction in cell viability incubated for 72 hrs by MTS assay; type: functional, cell-based; conditions: HCT-116, 72 h
[18] = Apparent permeability of the compound in human Caco-2 cells; type: ADME, cell-based; outline: as §2
[19] = Apparent permeability of the compound in MDCK-MDR1 cells at 10 uM incubated for 1 hr by RF-MS analysis; type: ADME, cell-based, Canis lupus familiaris; conditions: dog; outline: as §2
CCRF-CEM [20] = assay: Antiproliferative activity against human CCRF-CEM cells assessed as inhibition of RNA synthesis at 5 time of IC50 by BrdU incorporation assay; type: functional, cell-based; conditions: in the assay text read “BrU incorporation assay” for “BrdU incorporation assay”; outline: as §5
A549 = assay: Cytotoxicity against human A549 cells assessed as reduction in cell viability incubated for 72 hrs by MTS assay; type: functional, cell-based; conditions: A549, 72 h
CCRF-CEM [21] = assay: Induction of apoptosis in human CCRF-CEM cells assessed as late apoptotic cells at 1 time IC50 incubated for 24 hrs by Annexin V and propidium iodide staining based flow cytometry analysis (reference value: 0.5%); type: functional
[22] = Cytotoxicity against human BJ cells assessed as reduction in cell viability incubated for 72 hrs by MTS assay; type: toxicity, cell-based
CCRF-CEM [23] = assay: Induction of mitochondrial membrane potential loss in human CCRF-CEM cells assessed as cells with depolarized mitochondria (P2 gate) by measuring green fluorescence intensity at 5 time IC50 incubated for 24 hrs by JC-1 staining based flow cytometry (reference value: 2.1%)
CCRF-CEM [24] = assay: Induction of mitochondrial membrane potential loss in human CCRF-CEM cells assessed as cells with depolarized mitochondria (P2 gate) by measuring green fluorescence intensity at 1 time IC50 incubated for 24 hrs by JC-1 staining based flow cytometry (reference value: 2.1%)
[25] = Stability in human plasma assessed as compound remaining measured 120 mins by RF-MS analysis; type: ADME, cell-free; conditions: read-out: Stability; outline: as §4
CCRF-CEM [26] = assay: Induction of apoptosis in human CCRF-CEM cells assessed as early apoptotic cells at 5 time IC50 incubated for 24 hrs by Annexin V and propidium iodide staining based flow cytometry analysis (reference value: 1.4%); type: functional
[27] = Apparent permeability of the compound across apical to basolateral side in MDCK-MDR1 cells assessed as compound recovery at 10 uM incubated for 1 hr by RF-MS analysis; type: ADME, cell-based, Canis lupus familiaris; conditions: dog, read-out: Activity; outline: as §2
CCRF-CEM [28] = assay: Induction of apoptosis in human CCRF-CEM cells assessed as reduction in Bcl-2 expression at 5 time of IC50 incubated for 24 hrs by Western blot analysis; type: functional, cell-based; outline: as §3
CEM-DNR = assay: Cytotoxicity against human CEM-DNR cells assessed as reduction in cell viability incubated for 72 hrs by MTS assay; type: functional, cell-based
CCRF-CEM [29] = assay: Induction of apoptosis in human CCRF-CEM cells assessed as viable cells at 5 time IC50 incubated for 24 hrs by Annexin V and propidium iodide staining based flow cytometry analysis (reference value: 98%); type: functional
U2OS = assay: Cytotoxicity against human U2OS cells assessed as reduction in cell viability incubated for 72 hrs by MTS assay; type: functional, cell-based
[30] = Cytotoxicity against human MRC5 cells assessed as reduction in cell viability incubated for 72 hrs by MTS assay; type: toxicity, cell-based
[31] = Stability in human plasma assessed as compound remaining measured 60 mins by RF-MS analysis; type: ADME, cell-free; conditions: read-out: Stability; outline: as §4
[32] = Efflux ratio of apparent permeability across basolateral to apical side over apical to basolateral side in MDCK-MDR1 cells; type: ADME, cell-based, Canis lupus familiaris; conditions: dog; outline: as §2
CCRF-CEM [33] = assay: Antimitotic activity against human CCRF-CEM cells assessed as decrease in cell division at 5 times of IC50; type: functional, cell-based; outline: as §5
CCRF-CEM [34] = assay: Induction of apoptosis in human CCRF-CEM cells assessed as reduction in caspase-3 expression at 5 time of IC50 incubated for 24 hrs by Western blot analysis; type: functional, cell-based; outline: as §3
CCRF-CEM [35] = assay: Antiproliferative activity against human CCRF-CEM cells assessed as reduction BruD positive cell at 1 time of IC50 by BrdU incorporation assay; type: functional, cell-based; outline: as §5
CCRF-CEM [36] = assay: Antiproliferative activity against human CCRF-CEM cells assessed as reduction BruD positive cell at 5 time of IC50 by BrdU incorporation assay; type: functional, cell-based; outline: as §5

Row | remaining at 0.25 h [1] [%] | remaining at 0.5 h [8] [%] | remaining at 1 h [10] [%] | fraction unbound at 10 µM [13] | remaining at 0.25 h [14] [%] | recovery [17] [%] | Papp [18] [×10⁻⁶ cm/s] | Papp at 1 h, 10 µM [19] [×10⁻⁶ cm/s] | Structure (SMILES) | pIC50 [2] | Activity (CCRF-CEM [4]) [%] | Activity (CCRF-CEM [6]) | Activity (CCRF-CEM [7]) [%] | Activity (CCRF-CEM [9]) [%] | pIC50 (HCT 116 TP53(-/-)) | Activity (CCRF-CEM [11]) [%] | pIC50 (CCRF-CEM [12]) | pIC50 (K562) | Activity (CCRF-CEM [15]) | Activity (CCRF-CEM [16]) [%] | pIC50 (HCT-116) | also measured
1 | 92 | 102 | 56 | 0.403 | 99.2 | 84.2 | 0.09 | 0.05 | CC(C)[C@@H]1CC[C@]2(C(=O)O)CC[C@]3(C)[C@H](CC[C@@H]4[C@@]5(C)CC6=C(C7C(=O)N(c8ccccc8)C(=O)C7C=C6C(F)(F)F)C(C)(C)[C@@H]5CC[C@]43C)[C@@H]12 (stereo partly drawn) | < 4.30 | 0 | Active | 4.7 | 4.5 | 4.55 | 92.4 | 5.35 | 4.52 | Active | 0 | 4.54 | remaining at 0.5 h [3]: 92%; efflux ratio [5]: 63.5; Activity (CCRF-CEM [20]): Active; pIC50 (A549): 4.74; Activity (CCRF-CEM [21]): 2.9%; IC50 at 72 h [22]: 25 µM; Activity (CCRF-CEM [23]): 6.7%; Activity (CCRF-CEM [24]): 2.2%; remaining at 2 h [25]: 89%; Activity (CCRF-CEM [26]): 5.2%; recovery at 1 h, 10 µM [27]: 86%; Activity (CCRF-CEM [28]): Active; pIC50 (CEM-DNR): < 4.30; Activity (CCRF-CEM [29]): 90.3%; pIC50 (U2OS): 5.32; IC50 at 72 h [30]: 28 µM; remaining at 1 h [31]: 96.7%; efflux ratio [32]: 71.8; Activity (CCRF-CEM [33]): inactive
2 | 106 | 97.7 | 82 | 0.056 | 98.4 | 105 | 0.15 | 0.27 | CC(C)[C@@H]1CC[C@]2(C(=O)O)CC[C@]3(C)[C@H](CC[C@@H]4[C@@]5(C)Cc6c(C(F)(F)F)cc(=O)oc6C(C)(C)[C@@H]5CC[C@]43C)[C@@H]12 | 4.77 | 0 | Active | 4.8 | 15.8 | 4.74 | 92.4 | 5.46 | 4.64 | inactive | 0 | 5.00 | Activity (CCRF-CEM [20]): Active; pIC50 (A549): 4.96; Activity (CCRF-CEM [21]): 2.8%; Activity (CCRF-CEM [34]): Active; Activity (CCRF-CEM [35]): inactive; IC50 at 72 h [22]: > 50 µM; Activity (CCRF-CEM [23]): 28.6%; Activity (CCRF-CEM [24]): 4%; remaining at 2 h [25]: 94.2%; Activity (CCRF-CEM [36]): Active; Activity (CCRF-CEM [26]): 14.3%; recovery at 1 h, 10 µM [27]: 64.8%; Activity (CCRF-CEM [28]): Active; pIC50 (CEM-DNR): 5.31; Activity (CCRF-CEM [29]): 69.9%; pIC50 (U2OS): 4.72; IC50 at 72 h [30]: 27 µM; remaining at 1 h [31]: 97.5%; Activity (CCRF-CEM [33]): Active
